Laboratory results taken from PMC12322058 (Scientific Reports, 2025).

Assays:
[1] = system: SH-SY5Y cells; assay: MTT colorimetric cytotoxicity assay; assay type: cell-based; conditions: Homo sapiens, 24 h
Method in brief: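 SH-SY5Y cells were grown in DMEM with 10% FBS at 0.1 × 10^5 cells/well for 24 h at 37 °C ([…]/5% CO2) to half-confluence. After a PBS wash and 1 h in serum-free medium, cells received free or nanoparticle test compound (0.05–100 µM) or serum-free medium for 24 h. MTT (1 mg/mL) was added for 4 h; formazan was dissolved in DMSO and read at 540 nm. Viability is expressed as % of control.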

[2] = Plasma pharmacokinetics after IV administration; assay type: in vivo, Sprague-Dawley male rats; conditions: male, Sprague-Dawley, rat, 5 mg/kg
Method in brief: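 Male Sprague-Dawley rats (8–12 weeks) received 5 mg/kg IV. Blood was taken retro-orbitally under isoflurane into K2EDTA at 0.08–24 h (nine points, 3 rats each), and plasma was stored at -85 °C. LC-MS/MS quantification used a 1.03–1026.00 ng/mL calibration with 1/x2 weighting. Noncompartmental analysis on means: AUC by mixed log-linear method, CL = Dose/AUCinf, Vss = CL×MRT.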

[3] = Tissue distribution after IV administration; assay type: in vivo, Sprague-Dawley male rats; conditions: for AUC0 − t: 5 mg/kg IV, rats; for Cmax: male, Sprague-Dawley, rat, iv, 5 mg/kg
Method in brief: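 Male Sprague-Dawley rats (8–12 weeks), 27 per group (free drug or one of two nanoparticle formulations), 3 rats at each of nine time points. Single 5 mg/kg IV dose. CO2 euthanasia; tissues excised, saline-rinsed, homogenized 1:4 in PBS pH 7.4, stored at −85 °C. LC-MS/MS against matrix-matched calibration (1.03–1026.00 ng/mL). Noncompartmental AUC0–t and Cmax; Kp as tissue/plasma AUC ratio; means reported.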

AUC(0-inf) [2]: 1920 ng·h/mL
clearance ([2]; CL, 5 mg/kg IV, rats): 21.8 mL/min/kg
AUC0 − t ([3]; brain posterior region): 757.5 ng·h/g
AUC0 − t ([3]; cerebellum): 402.5 ng·h/g
AUC0 − t ([3]; frontal cortex): 383.8 ng·h/g
Cmax ([3]; cerebellum): 120 ng/g
Cmax ([3]; frontal cortex): 129 ng/g
Cmax ([3]; kidney): 485 ng/g
Cmax ([3]; liver): 2440 ng/g
Cmax ([3]; lungs): 12700 ng/g
Cmax ([3]; posterior brain region): 162 ng/g
SMILES: CC(=O)c1c(C)c2cnc(Nc3ccc(N4CCNCC4)cn3)nc2n(C2CCCC2)c1=O [Palbo, Palbociclib]
IC50 [1]: 860 nM
